Most compounds without a hit are left out; they make up all but 2.9% or so of the library.
Hck-Nef inh: inhibitors of Nef-activated human Hck kinase, primary screen, biochemical, Z-Lyte FRET, 384-well, Hck-YEEI | 220,000 compounds, 0.68% hits | inhibition, % at 20 µM | Recombinant Hck-YEEI plus Nef, Z-Lyte FRET kinase assay | Tyrosine-protein kinase HCK (Homo sapiens), P08631;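 active = Hck-Nef kinase inhibition above about 50%, limit read from the data; inactive = inhibition below that limit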;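 note: 0% = DMSO with Hck plus Nef and 100% = Hck alone without Nef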
Runt-CBFb FRET: inhibitors of RUNX1 Runt–CBFb binding, primary screen, biochemical, FRET, Cerulean-Runt, Venus-CBFb, uHTS. Runt-related transcription factor 1 (Homo sapiens) + Core-binding factor subunit beta …. Cerulean-Runt/Venus-CBFb FRET ratio 530/480, 1 h. inhibition, % at 20 µM. 220,000 compounds, 0.46% hits. AID 1496, 2009;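 active = inhibition over about 50% at 20 µM in the single-dose screen, limit read from the data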;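 note: 0% = DMSO wells and 100% = excess unlabeled CBFb competitor control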
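test system = Cerulean-tagged RUNX1 Runt domain (FRET donor) fusion protein | reagent = Venus-CBFb binding partner, 100 nM | incubation = protein complex preformed 1 h, compound exposure 1 h, room temperature, dark | detection = FRET fluorescence | read-out basis = loss of energy transfer signal | controls = 5 µM unlabeled CBFb as full-inhibition high control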
RBBP9 inhibitor: human RBBP9 inhibitors, primary screen, biochemical, fluorescence polarization, FP-Rh probe, HTS. Serine hydrolase RBBP9 (Homo sapiens), O75884. recombinant RBBP9. inhibition, % at 7.94 µM. 220,000 compounds, 0.2% hits. AID 1515, 2009;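 active = inhibition above the campaign mean of all tested compounds plus 3 SD, cut at about 14% in these data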;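 note: plate controls were DMSO wells with RBBP9 for no effect and wells lacking RBBP9 protein for full effect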
Target sequence (O75884 whole entry, looked up): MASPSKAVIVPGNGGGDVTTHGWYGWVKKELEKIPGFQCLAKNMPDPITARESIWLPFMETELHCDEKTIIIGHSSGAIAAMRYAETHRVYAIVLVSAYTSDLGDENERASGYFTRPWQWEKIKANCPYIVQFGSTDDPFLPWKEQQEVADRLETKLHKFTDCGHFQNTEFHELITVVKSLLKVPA
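Test system: recombinant human RBBP9; Timing: 30 min then 45 min, 25 °C; Detection: fluorescence polarization; Control set: RBBP9 with DMSO as uninhibited control, no-protein wells as full inhibition; Compound dosing: one concentration, 7.94 µM nominal, 0.794% DMSO; Probe or stimulus: FP-Rh activity-based probe, 375 nM before mixing.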
RanGTP-Imp inh: inhibitors of RanGTP-importin-beta interaction, primary screen, biochemical, FRET, CFP-Ran, YFP-importin-beta, homogeneous; Ran GTPase (GTP-bound) - importin-beta complex; cell-free CFP-Ran/YFP-importin-beta FRET ratio; inhibition, % (no concentration beside the values); 300,000 compounds, 1.1% hits;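 active = more than half of the replicate wells show a fall in the fluorescence ratio signal beyond about 16%, limit read from the data, passing the limit was not always enough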;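 note: 0% = DMSO wells and 100% = Ran loaded with GDP instead of GTP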
Runt-SMMHC FRET: inhibitors of RUNX1 Runt–CBFb-SMMHC binding, primary screen, biochemical, FRET, Cerulean-Runt, Venus-CBFb-SMMHC, uHTS; Runt-related transcription factor 1 (Homo sapiens) + Core-binding factor subunit beta …; inhibition, % at 20 µM; Cerulean-Runt/Venus-CBFb-SMMHC FRET ratio 530/480, 1 h; AID 1434, 2008; 220,000 compounds, 0.74% hits;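 active = mean inhibition across duplicate retests at 20 µM reaching about 50%, limit read from the data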;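 note: 0% = DMSO wells and 100% = wells with excess untagged CBFb-SMMHC; inhibitors lower the FRET ratio by blocking Runt binding to CBFb-SMMHC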
M18AAP inhibitor: PfM18AAP inhibitors, malaria aminopeptidase, primary screen, biochemical, QFRET, recombinant enzyme | M18 aspartyl aminopeptidase (Plasmodium falciparum 3D7) | H-Glu-NHMec fluorogenic cleavage | inhibition, % at 7.35 µM | 290,000 compounds, 1.2% hits;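 active = inhibition above the campaign mean inhibition over all tested compounds plus 3 SD, cut at about 28% in these data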;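 note: 0% = plate median of test compound wells and 100% = 2 mM ZnCl2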
RUNX1 CBFb TR: inhibitors of RUNX1 Runt–CBFb binding, biochemical, TR-FRET | shares compounds with Runt-CBFb FRET | TR-FRET RUNX1 Runt domain-CBFb binding | inhibition, % at 20 µM | 480 compounds, 20% hits; in the data active = inhibition above about 40%
Active calls of the source: *.

`O=C(COc1ccccc1)NNC(=O)COc1ccc([N+](=O)[O-])cc1` gave Hck-Nef inh 27, Runt-CBFb FRET -2, RBBP9 inhibitor -12, RanGTP-Imp inh 5, Runt-SMMHC FRET -2 and M18AAP inhibitor 20.
COCCCNC(=S)NCCCNc1nc2cc3c(cc2cc1C#N)OCO3 was read as Hck-Nef inh 33, Runt-CBFb FRET 78*, RBBP9 inhibitor -7, RanGTP-Imp inh 53*, Runt-SMMHC FRET 140*, M18AAP inhibitor -3 and RUNX1 CBFb TR 27.
Screening c1cc2c(cc1-c1csc(NNC3=NCCCCC3)n1)OCCO2 returned Hck-Nef inh 35, Runt-CBFb FRET 60*, RBBP9 inhibitor 5, RanGTP-Imp inh -2, Runt-SMMHC FRET 71*, M18AAP inhibitor 41* and RUNX1 CBFb TR 35.
Screening O=C(CSc1nnc(CNC(=O)c2ccco2)o1)Nc1nc2ccccc2s1 returned Hck-Nef inh -7, Runt-CBFb FRET 56*, RBBP9 inhibitor -5, RanGTP-Imp inh 2, Runt-SMMHC FRET 21, M18AAP inhibitor 29* and RUNX1 CBFb TR 64*.
COc1cc(CC(=O)OCC(=O)N2CCCCC2C)cc(OC)c1OC (stereo unspecified) was read as RanGTP-Imp inh 11 and M18AAP inhibitor 2.
Cc1ccc(S(=O)(=O)c2cc3c(=O)n4ccccc4nc3n(CC3CCCO3)c2=N)cc1C (stereo unspecified) was read as Hck-Nef inh 4, Runt-CBFb FRET 98*, RBBP9 inhibitor 3, RanGTP-Imp inh 154*, Runt-SMMHC FRET 106*, M18AAP inhibitor -5 and RUNX1 CBFb TR 29.
`COc1ccccc1NC(=S)N/N=C/c1ccc(O)cc1` gave Hck-Nef inh 7, Runt-CBFb FRET 2, RBBP9 inhibitor -11, RanGTP-Imp inh 3, Runt-SMMHC FRET 4 and M18AAP inhibitor 12.
For Cc1ccc2c(c1)C1(C)C(C(C)(C)N2C=O)C1(Cl)Cl (stereo unspecified) the results were Hck-Nef inh 1, Runt-CBFb FRET -1, RBBP9 inhibitor -5, RanGTP-Imp inh 2, Runt-SMMHC FRET -1 and M18AAP inhibitor 10.
Screening O=C(NNC(=O)c1ccccc1Cl)c1cccs1 returned Hck-Nef inh 0, Runt-CBFb FRET 1, RBBP9 inhibitor -6, RanGTP-Imp inh -6, Runt-SMMHC FRET -3 and M18AAP inhibitor -2.
O=C(O)c1ccc(-n2c(-c3cc(-c4ccco4)[nH]n3)n[nH]c2=S)cc1 was read as Hck-Nef inh -1, Runt-CBFb FRET 53*, RBBP9 inhibitor 6, RanGTP-Imp inh inconclusive, Runt-SMMHC FRET 53, M18AAP inhibitor 19 and RUNX1 CBFb TR 81*.
CC1CN(c2nc(Nc3ccccc3F)nc(N)c2[N+](=O)[O-])CC(C)O1 (stereo unspecified) was read as RanGTP-Imp inh inconclusive and M18AAP inhibitor 0.
CCn1c(C)c(C(C)=O)c(N2CCN(c3ccccn3)CC2)nc1=S was read as Hck-Nef inh -8, Runt-CBFb FRET 52*, RBBP9 inhibitor -12, RanGTP-Imp inh 45*, Runt-SMMHC FRET 100*, M18AAP inhibitor 7 and RUNX1 CBFb TR -4.
`Cc1nc2ccccc2c(=O)n1/N=C/c1ccc([N+](=O)[O-])o1` gave Hck-Nef inh -3, Runt-CBFb FRET 57*, RBBP9 inhibitor -3, RanGTP-Imp inh 1, Runt-SMMHC FRET 86, M18AAP inhibitor 1 and RUNX1 CBFb TR 3.
